Data published in ChEMBL document CHEMBL4513216, “Probing the Open Global Health Chemical Diversity Library for Multistage-Active Starting Points for Next-Generation Antimalarials” (ACS Infect Dis, 2020).

Experiment: Toxicity liver stage against HepG2, at 10uM
Format: cell-based
Parameters: test concentration 10 uM, cell line HepG2-A16-CD81EGFP
Conditions: human, HepG2-A16-CD81EGFP cells; read-out: INHIBITION
How it was run: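 Uninfected HepG2-A16-CD81EGFP cells, 3 × 10^3 per well, 1536-well, plated on prespotted compound at 10 μM final, parasite-free screening media added to match infected plates; puromycin 10 μM positive, DMSO 0.5% negative; run in parallel with 48 h PbLuc assay at 37 °C, 5% CO2; viability by CellTiter-Glo luminescence, normalized to controls.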

Row | Compound | cytotoxicity at 10 µM
1 | FC(F)(F)c1ccc2nc([C@H]3CCN(C4CCC4)C3)[nH]c2c1 | 8.04%
2 | CNCc1cn(C[C@H]2C[C@@H]3CCN2C[C@@H]3C(=O)NC2CCCCC2)nn1 | 1.73%
3 | Cn1cnc2cc(CCC(=O)Nc3nc[nH]n3)ccc21 | 4.44%
4 | O=C(NCCN1CCCC1)c1nc2c(o1)CN(c1ncccn1)C2 | 1.24%
5 | COCC(=O)N1CCC2(CC1)CC(N1CCN(C)CC1)CO2 (stereo not drawn) | -1.25%
6 | CN1C(=O)CC2(CCN(Cc3cnn(C)c3)CC2)c2ccccc21 | 15.7%
7 | Cc1cnc(CNC(=O)c2cc3c(s2)CCN3S(C)(=O)=O)cn1 | 2.22%
8 | O=C(C1CN(CC2CC2)CC12CCOCC2)N1CCCC1 (stereo not drawn) | 7.28%
9 | COC1COC2(CCN(C(=O)c3cocn3)CC2)C1 (stereo not drawn) | 9.64%
10 | CN1CCN(C(=O)[C@H]2C[C@H]3[C@H](CCN3Cc3nccs3)O2)CC1 | 1.73%
11 | CCc1c(C(=O)O)nnn1-c1ccc(C)cc1C | -5.11%
12 | CNc1oc(-c2cc(S(=O)(=O)N3CCCCCC3)c(C)o2)nc1C#N | -5.28%
13 | Cc1nn(CC(=O)O)c2nccc(-c3ccc(F)cc3)c12 | -4.17%
14 | Cc1cc(-c2cnc(N3CCNC(=O)C3)nc2-c2cccnc2C)on1 | -6.9%
15 | Cc1ccc(-c2cc(N)c(=O)n(CC(=O)NCC3CCCCC3)n2)s1 | 2.44%
16 | COCc1c(Br)cccc1NC(=O)CC(F)(F)F | 2.38%
17 | Cn1cc(S(=O)(=O)Nc2ccc3[nH]c(C4CCC4)nc3c2)cn1 | -8.36%
18 | Cc1noc(C2CCCN(C(=O)c3cccc(Cl)c3)C2)n1 (stereo not drawn) | -1.58%
19 | CCc1noc(CNc2cc3c(cc2Cl)OCCO3)n1 | -0.18%
20 | O=C(Cc1ccc2c(c1)CCC2)NC1CCN(Cc2ccccc2)CC1 | 1.88%
21 | CCOc1cc(Cl)ccc1CNC(=O)c1ccc(=O)n(C)c1 | -4.01%
22 | COc1cccc(CN(C)C(C)C(=O)Nc2nc(C)c(C)s2)c1 (stereo not drawn) | 9.74%

Row | Compound | cytotoxicity at 10 µM
23 | CCc1cnc(CN(C)C(=O)NC2CCN(CC3CC3)C2)s1 (stereo not drawn) | -3.86%
24 | COCCN(Cc1ccc(F)cc1Cl)C(=O)c1csnn1 | 11.6%
25 | O=C(CCc1ccncc1)Nc1ccc(OCC2CC2)cc1 | -2.56%
26 | COc1cc2c(cc1OC)S(=O)(=O)N(Cc1ccccc1C)C2=O | 10.3%
27 | CC(C)C(=O)N1CCN(CCOc2cccc(C#N)c2)CC1 | 10.8%
28 | CC1C(=O)Nc2cccnc2N1S(=O)(=O)c1cc(F)cc(F)c1 (stereo not drawn) | -5.26%
29 | COc1ccc(Cl)cc1CNC(=O)CN1CCC2(CCOC2)C1 (stereo not drawn) | -61.7%
30 | Cc1ccc(C2CCCCCN2CCNS(C)(=O)=O)o1 (stereo not drawn) | 0.395%
31 | CCN(C)S(=O)(=O)NCC(O)c1cc2ccccc2s1 (stereo not drawn) | -8.26%
32 | CN1CCN(C(=O)Cc2ccc(S(=O)(=O)C(F)F)cc2)CC1 | 12%
33 | Cc1cc(F)c(S(=O)(=O)Nc2ccn(CCC#N)n2)cc1F | 17.3%
34 | Cc1cccc(N2CCN(C(=O)CCCC(=O)N(C)C)C(C)C2)n1 (stereo not drawn) | 14.6%
35 | CCS(=O)(=O)NCCNCc1cc(F)ccc1Br | 1.58%
36 | CC(C)C(=O)N1CCN(CC(O)c2cc(Cl)ccc2Cl)CC1 (stereo not drawn) | 3.41%
37 | CC(C)(C)c1cnc(CN2CCC(NC(=O)Nc3ccccc3)CC2)o1 | -12.3%
38 | CN(C)C(=O)NCC1CC2(CO1)CN(c1nncs1)C2 (stereo not drawn) | -96.3%
39 | O=C(CC(F)(F)F)N1CCC2(CCCN(c3nncs3)C2)C1 (stereo not drawn) | -105%
40 | Cn1cnc(-c2nc(C(=O)NCCN3CCCC3)c3ccccn23)c1 | -109%
41 | O=C(c1cnccn1)N1CCc2c(COCC3CC3)cncc2C1 | -72.4%
42 | O=C(c1ccccn1)N1CC[C@@H](N2CCOCC2)[C@@H]1Cc1ccccc1 | -77.9%
43 | CS(=O)(=O)NCc1nnc2n1CCN(CC1CC1)C2 | -0.285%
44 | CN1CCCCC1C(=O)N1CCN(c2ccccc2C#N)CC1 (stereo not drawn) | -6.85%

Row | Compound | cytotoxicity at 10 µM
45 | O=C(O)[C@@H]1CN(C(=O)CSCCN2CCCC2)C[C@H]1c1ccccc1 | -12.1%
46 | CCN(Cc1c(F)cccc1Cl)c1cc(C2CCNCC2)nc(C)n1 | 5.16%
47 | Cc1cnc(CNc2ncc(C)c(-c3cnn(C)c3)n2)cn1 | 7.86%
48 | CCOc1cc2c(cc1CN1CCC3(CC1)CNC(=O)C3)CCC2 | -2.04%
49 | CCc1ccc(CN2CCN(CCOC)[C@@H]3CS(=O)(=O)C[C@@H]32)cc1 | -5.72%
50 | COc1cccc(CN(C)Cc2[nH]c3ccccc3c2C)c1O | 3.38%
51 | COC[C@]1(O)CCN(C2CCN(c3ccc(F)c(F)c3)CC2)CC1(C)C | -3.85%
52 | Cc1ccccc1OCC(O)C(=O)N1CCC2(CC1)CN(C)C(=O)O2 (stereo not drawn) | -47.6%
53 | CCCn1cc(C(=O)NC2CCN(CC(=O)NC3CC3)CC2)c(C)n1 | 2.29%
54 | COc1cc(C2CC(=O)NCc3nc4sccn4c32)cc(OC)c1O (stereo not drawn) | -0.966%
55 | O=C(NCCc1ccc(Cl)cc1)c1coc(CN2CCOCC2)c1 | 0.383%
56 | CCCOc1cc(Cl)c(CN2CCNC(C(=O)NC3CC3)C2)cc1OC (stereo not drawn) | 0.508%
57 | Cc1ncsc1CCCNC(=O)C1CC2(CCNCC2)CN1C (stereo not drawn) | 9.18%
58 | CC(C)=CCCC1(C)CCC(=O)N(CCc2csc(N)n2)C1 (stereo not drawn) | -4.27%
59 | CN(Cc1ccsc1)C(=O)c1n[nH]c(N)c1-c1ccccc1 | -6.27%
60 | CCN1CCC(N2C[C@@H](C(=O)O)[C@H](c3cccc(OC)c3)C2)CC1 | -2.85%
61 | COCc1nc(CNC(=O)C(C)n2ccnc2C(C)C)no1 (stereo not drawn) | -0.376%
62 | COCc1noc(CN2C[C@H](NS(C)(=O)=O)[C@@H](C3CC3)C2)n1 | 1.67%
63 | Cc1c(-c2c(-c3ccccc3)ncn2[C@@H](C(=O)O)[C@H](C)O)cnn1C | -7.67%
64 | CN(Cc1cc[nH]n1)C(=O)c1cn(Cc2ccccc2Cl)nn1 | 7.59%
65 | CCC[C@@H]1CN(Cc2cc(OC)c3c(c2)OCO3)C[C@H]1C(=O)O | -0.778%
66 | O=C(c1ccnc(-n2cnnc2)c1)N1CCCC2(CCOC2)C1 (stereo not drawn) | -15.1%

Row | Compound | cytotoxicity at 10 µM
67 | CCc1ccc(NC(=O)C2CCN(C(=O)COC)CC2)cc1 | 0.929%
68 | COc1ccc(-c2n[nH]cc2CN(C)CCc2scnc2C)c(F)c1 | 3.06%
69 | COC(=O)N1CCC2(CC1)CC(c1ccccc1)CN(C)C2 (stereo not drawn) | 2.09%
70 | CCN1CCN(C(=O)c2ccc(Cn3ccccc3=O)o2)CC1 | -9.39%
71 | O=C(COCC(F)(F)F)N1CCCC(n2cccn2)C1 (stereo not drawn) | -6.28%
72 | COc1c(CNC(c2ccccc2)c2nccn2C)c(C)nn1C (stereo not drawn) | -3.16%
73 | CCOc1ccccc1C(CC(=O)Nc1ncc(C)s1)NC(C)=O (stereo not drawn) | -15.3%
74 | COC(=O)c1cccn1C1CCN(C(=O)c2cc(F)ccc2F)CC1 | -9.62%
75 | Cc1ccc(N(C)C2CCN(C(=O)c3ccsc3)CC2)nn1 | -12.1%
76 | Cc1cc(C)n(CC2CCCN2CCc2ccncc2)n1 (stereo not drawn) | -15.5%
77 | CC(C)c1nn(C)c(N(C)C)c1CNCc1ccccc1CN(C)C | 1.53%
78 | CN(C)C(=O)CN1CCN(C(=O)Cc2csc(-c3ncccn3)n2)CC1 | -8.52%
79 | O=C1C(NS(=O)(=O)c2cc(F)cc(F)c2)CCN1Cc1ccccc1 (stereo not drawn) | -10%
80 | CCCNC(=O)C1CCN(Cc2csc(C(C)(C)C)n2)CC1 | -9.11%
81 | CS(=O)(=O)c1ccc(CNC2CCCN(c3cccnn3)C2)cc1 (stereo not drawn) | 1.3%
82 | OCC1CCCN1c1cc(N2CCC(OC3CCCC3)CC2)ncn1 (stereo not drawn) | -2.43%
83 | CNC(=O)N1CCC2(CC1)CN(C)Cc1cc(F)ccc12 | 4.16%
84 | CN(CCO)CC1COCCN1C(=O)CCC1CCCC1 (stereo not drawn) | -9.83%
85 | Cc1ccc(CN2CCc3nnc(COCCN(C)C)n3CC2)o1 | 2.9%
86 | CCN1CCN(C)C(=O)C12CCN(Cc1cccc(C)c1)CC2 | -2.95%
87 | COCCN1CCCC2(CCN(c3ccsc3)C2=O)C1 (stereo not drawn) | -79.6%
88 | CN(C)C(=O)CO[C@H]1CN(Cc2ccoc2)[C@@H]2COC[C@H]12 | 6.17%

Row | Compound | cytotoxicity at 10 µM
89 | O=C1C[C@@H]2[C@H](CCN2Cc2ccco2)N1c1ccsc1 | 8.55%
90 | COCCN1CCN(C)C2(CCN(C(=O)c3ccnnc3)CC2)C1=O | 11.6%
91 | Cc1noc(C)c1CN1CC[C@H]2OCC[C@@]2(C(=O)N2CCCC2)C1 | -70.7%
92 | Cc1ccccc1C(=O)N1Cc2c(Cn3ccnc3)nn(C)c2C1 | -72.1%
93 | COCCN1CCO[C@@H]2CN(S(=O)(=O)c3cccnc3)C[C@@H]2C1 | 16.3%
94 | COCCN1CCC2(CC1)CN(C(=O)c1ccccc1)CCO2 | 1.61%
95 | O=C([C@H]1CCS(=O)(=O)[C@@H]2CN(CCc3ccccc3)C[C@H]12)N1CCCC1 | 0.688%
96 | Fc1ccc(CN2CC[C@H]3O[C@@H](COCc4cccnc4)CC[C@H]32)cc1 | -70%
97 | CC(=O)N1CCC2(CN(CC3CCCC3)C2)C1 | 2.05%
98 | O=C(c1cnccn1)N1CCOC2(CCCN(c3ncccc3F)C2)C1 (stereo not drawn) | 0.199%
99 | Cc1noc(C)c1CN1C[C@@H]2COC[C@@H](C(=O)N3CCCCO3)[C@@H]2C1 | -71.7%
100 | CCN1CC(=O)NCC12CCN(C(=O)c1ccno1)C2 (stereo not drawn) | -2.75%
101 | CC(=O)N1CCO[C@@H]2CN(Cc3cccc(Cl)c3)C[C@@H]2C1 | -104%
102 | Cc1noc(C)c1CN1CC2(CCCCN2C)CC1=O (stereo not drawn) | 2.75%
103 | c1cncc(OCC2CN(Cc3ccsc3)Cc3nccn3C2)c1 (stereo not drawn) | -72.4%
104 | O=C(CO)N1CCOC2(CCCN(c3ncc(F)cn3)C2)C1 (stereo not drawn) | 12.4%
105 | CN(C)CCn1c2c(ccc1=O)CC(NC(=O)NC1CCCC1)CC2 (stereo not drawn) | -0.913%
106 | CC(=O)NCc1noc2c1CN(CCN1CCCC1)CC2 | -5.46%
107 | Cc1ccc(CN2C[C@@H]3C[C@H](C(=O)NCc4cccnc4)[C@H](C2)O3)o1 | 3.82%
108 | Oc1cccc(CN2C[C@@H]3CC[C@H]2CN(Cc2ccc(F)cc2)C3)c1 | -135%
